ChEMBL document CHEMBL4190234, “Design, synthesis and anticancer activity of new monastrol analogues bearing 1,3,4-oxadiazole moiety” (Eur J Med Chem, 2017)

Experiments:
DU-145 = assay: Growth inhibition of human DU145 cells at 10 uM incubated for 48 hrs by sulforhodamine B assay relative to control; format: functional; conditions: DU-145, 48 h, read-out: GI
Outline: (§1)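 Single-dose screen at 10 μM final: cells in RPMI 1640, 5% FBS, 2 mM L-glutamine, plated 5,000–40,000/well, preincubated 24 h at 37°C, 5% CO2; drug 48 h; adherent cells fixed with 10% TCA, suspension cells with 16% TCA; SRB stain, absorbance 515 nm; percentage growth versus untreated control, with time-zero plates.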

MCF7 = assay: Growth inhibition of human MCF7 cells at 10 uM incubated for 48 hrs by sulforhodamine B assay relative to control; format: functional; conditions: MCF7, 48 h, read-out: GI; outline: as §1
U-251 = assay: Growth inhibition of human U251 cells at 10 uM incubated for 48 hrs by sulforhodamine B assay relative to control; format: functional; conditions: U-251, 48 h, read-out: GI
Outline: (§2)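 NCI single-dose screen: cells grown in RPMI 1640 with 5% FBS and 2 mM L-glutamine, plated at 5,000–40,000 cells/well and preincubated 24 h at 37 °C, 5% CO2. Compounds taken from DMSO stock and tested at final 10 µM for 48 h. Cells fixed with TCA, stained with 0.4% SRB, absorbance read at 515 nm. Percentage growth calculated against untreated controls; controls held DMSO at the same dilution.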

NCI-H23 = assay: Growth inhibition of human NCI-H23 cells at 10 uM incubated for 48 hrs by sulforhodamine B assay relative to control; format: functional; conditions: NCI-H23, 48 h, read-out: GI; outline: as §1
HCT-15 = assay: Growth inhibition of human HCT15 cells at 10 uM incubated for 48 hrs by sulforhodamine B assay relative to control; format: functional; conditions: HCT-15, 48 h, read-out: GI; outline: as §1
MOLT-4 = assay: Growth inhibition of human MOLT4 cells incubated for 24 hrs by MTT assay; format: functional, cell-based; conditions: MOLT-4, 24 h
OVCAR-8 = assay: Growth inhibition of human OVCAR8 cells at 10 uM incubated for 48 hrs by sulforhodamine B assay relative to control; format: functional; conditions: OVCAR-8, 48 h, read-out: GI; outline: as §1
HCC 2998 = assay: Growth inhibition of human HCC2998 cells at 10 uM incubated for 48 hrs by sulforhodamine B assay relative to control; format: functional; conditions: HCC 2998, 48 h, read-out: GI; outline: as §1
RXF 393 = assay: Growth inhibition of human RXF393 cells at 10 uM incubated for 48 hrs by sulforhodamine B assay relative to control; format: functional; conditions: RXF 393, 48 h, read-out: GI; outline: as §1
786-0 = assay: Growth inhibition of human 786-0 cells at 10 uM incubated for 48 hrs by sulforhodamine B assay relative to control; format: functional; conditions: 786-0, 48 h, read-out: GI; outline: as §1
Hs-578T = assay: Growth inhibition of human Hs 578T cells at 10 uM incubated for 48 hrs by sulforhodamine B assay relative to control; format: functional; conditions: read-out: GI; outline: as §1
NCI-H522 = assay: Growth inhibition of human NCI-H522 cells at 10 uM incubated for 48 hrs by sulforhodamine B assay relative to control; format: functional; conditions: NCI-H522, 48 h, read-out: GI; outline: as §1
SK-OV-3 = assay: Growth inhibition of human SKOV3 cells at 10 uM incubated for 48 hrs by sulforhodamine B assay relative to control; format: functional; conditions: SK-OV-3, 48 h, read-out: GI; outline: as §2
KM12 = assay: Growth inhibition of human KM12 cells at 10 uM incubated for 48 hrs by sulforhodamine B assay relative to control; format: functional; conditions: KM12, 48 h, read-out: GI; outline: as §1
LOX IMVI = assay: Growth inhibition of human LOXIMVI cells at 10 uM incubated for 48 hrs by sulforhodamine B assay relative to control; format: functional; conditions: read-out: GI; outline: as §1
A549 = assay: Growth inhibition of human A549/ATCC cells at 10 uM incubated for 48 hrs by sulforhodamine B assay relative to control; format: functional; conditions: A549, 48 h, read-out: GI; outline: as §1
HOP-62 = assay: Growth inhibition of human HOP62 cells at 10 uM incubated for 48 hrs by sulforhodamine B assay relative to control; format: functional; conditions: HOP-62, 48 h, read-out: GI; outline: as §1
HL-60(TB) = assay: Growth inhibition of human HL-60(TB) cells at 10 uM incubated for 48 hrs by sulforhodamine B assay relative to control; format: functional; conditions: HL-60, 48 h, read-out: GI
Outline: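 Single dose of 10 µM in the NCI ~60-line panel. Cells grown in RPMI 1640 with 5% FBS and 2 mM L-glutamine, plated and pre-incubated 24 h, then exposed 48 h at 37°C under 5% CO2. Suspension cells fixed with TCA (16% final) and stained with sulforhodamine B, A515 read. Reported as percent growth versus untreated control and as GI%.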

MDA-MB-435 = assay: Growth inhibition of human MDA-MB-435 cells at 10 uM incubated for 48 hrs by sulforhodamine B assay relative to control; format: functional; conditions: MDA-MB-435, 48 h, read-out: GI; outline: as §1
OVCAR-3 = assay: Growth inhibition of human OVCAR3 cells at 10 uM incubated for 48 hrs by sulforhodamine B assay relative to control; format: functional; conditions: OVCAR-3, 48 h, read-out: GI; outline: as §1
SK-MEL-28 = assay: Growth inhibition of human SK-MEL-28 cells at 10 uM incubated for 48 hrs by sulforhodamine B assay relative to control; format: functional; conditions: SK-MEL-28, 48 h, read-out: GI; outline: as §2
CCRF-CEM = assay: Growth inhibition of human CCRF-CEM cells at 10 uM incubated for 48 hrs by sulforhodamine B assay relative to control; format: functional; conditions: read-out: GI; outline: as §1
BT-549 = assay: Growth inhibition of human BT549 cells at 10 uM incubated for 48 hrs by sulforhodamine B assay relative to control; format: functional; conditions: BT-549, 48 h, read-out: GI; outline: as §1
HT-29 = assay: Growth inhibition of human HT-29 cells at 10 uM incubated for 48 hrs by sulforhodamine B assay relative to control; format: functional; conditions: HT-29, 48 h, read-out: GI; outline: as §1
TK-10 = assay: Growth inhibition of human TK10 cells at 10 uM incubated for 48 hrs by sulforhodamine B assay relative to control; format: functional; conditions: TK-10, 48 h, read-out: GI; outline: as §2
SNB-19 = assay: Growth inhibition of human SNB19 cells at 10 uM incubated for 48 hrs by sulforhodamine B assay relative to control; format: functional; conditions: SNB-19, 48 h, read-out: GI; outline: as §2
T47D = assay: Growth inhibition of human T47D cells at 10 uM incubated for 48 hrs by sulforhodamine B assay relative to control; format: functional; conditions: read-out: GI; outline: as §2
SK-MEL-5 = assay: Growth inhibition of human SK-MEL-5 cells at 10 uM incubated for 48 hrs by sulforhodamine B assay relative to control; format: functional; conditions: SK-MEL-5, 48 h, read-out: GI; outline: as §2
UACC-62 = assay: Growth inhibition of human UACC62 cells at 10 uM incubated for 48 hrs by sulforhodamine B assay relative to control; format: functional; conditions: UACC-62, 48 h, read-out: GI; outline: as §2
COLO 205 = assay: Growth inhibition of human COLO205 cells at 10 uM incubated for 48 hrs by sulforhodamine B assay relative to control; format: functional; conditions: COLO 205, 48 h, read-out: GI; outline: as §1

SMILES | inhibition of growth at 10 µM (DU-145) [%] | inhibition of growth at 10 µM (MCF7) [%] | inhibition of growth at 10 µM (U-251) [%] | inhibition of growth at 10 µM (NCI-H23) [%] | inhibition of growth at 10 µM (HCT-15) [%] | inhibition of growth at 10 µM (OVCAR-8) [%] | inhibition of growth at 10 µM (HCC 2998) [%] | inhibition of growth at 10 µM (RXF 393) [%] | inhibition of growth at 10 µM (786-0) [%] | inhibition of growth at 10 µM (Hs-578T) [%] | inhibition of growth at 10 µM (NCI-H522) [%] | inhibition of growth at 10 µM (SK-OV-3) [%] | inhibition of growth at 10 µM (KM12) [%] | inhibition of growth at 10 µM (LOX IMVI) [%] | inhibition of growth at 10 µM (A549) [%] | inhibition of growth at 10 µM (HOP-62) [%] | inhibition of growth at 10 µM (HL-60(TB)) [%] | inhibition of growth at 10 µM (MDA-MB-435) [%] | inhibition of growth at 10 µM (OVCAR-3) [%] | inhibition of growth at 10 µM (SK-MEL-28) [%] | also measured
CCOC(=O)C1=C(C)NC(SCc2nnc(-c3ccc(Cl)cc3)o2)=NC1c1ccc(Cl)cc1 (centres undefined) | 12.8 | 51 | 26.1 | 21.2 | 32.4 | 25.2 | 20.1 | 32.3 | 16.6 | 16.3 | 31.1 | 17.4 | 30.3 | 23.1 | 31 | < 10 | 78.6 | 30.4 | 29.2 | 20.2 | IC50 (MOLT-4): 623 nM; inhibition of growth at 10 µM (CCRF-CEM): 60.3%; inhibition of growth at 10 µM (BT-549): 24.7%; inhibition of growth at 10 µM (HT-29): 24.8%; inhibition of growth at 10 µM (TK-10): 22.5%; inhibition of growth at 10 µM (SNB-19): 27%; inhibition of growth at 10 µM (T47D): 50.1%; inhibition of growth at 10 µM (SK-MEL-5): 59.1%; inhibition of growth at 10 µM (UACC-62): 50.1%; inhibition of growth at 10 µM (COLO 205): 20.4%
CCOC(=O)C1=C(C)NC(SCc2nnc(-c3ccc(Cl)cc3)o2)=NC1c1cccc(Cl)c1 (centres undefined) | 13.5 | 32 | < 10 | < 10 | 29.5 | 33.7 | 10.3 | < 10 | 43 | < 10 | 74.6 | 29.9 | 16 | 17.7 | 29.5 | 25.1 | 80.4 | < 10 | 17.3 | < 10 | IC50 (MOLT-4): 1790 nM; inhibition of growth at 10 µM (CCRF-CEM): 38.2%; inhibition of growth at 10 µM (BT-549): 46.9%; inhibition of growth at 10 µM (HT-29): 46.4%; inhibition of growth at 10 µM (TK-10): 30.3%; inhibition of growth at 10 µM (SNB-19): 10.4%; inhibition of growth at 10 µM (T47D): 69.2%; inhibition of growth at 10 µM (SK-MEL-5): < 10%; inhibition of growth at 10 µM (UACC-62): 26.6%; inhibition of growth at 10 µM (COLO 205): 29.6%
CCOC(=O)C1=C(C)NC(SCc2nnc(-c3ccc(Cl)cc3)o2)=NC1c1ccc(F)cc1 (centres undefined) | < 10 | 13.3 | 10.1 | < 10 | 15.8 | 11.7 | < 10 | < 10 | 10.7 | < 10 | 17.5 | < 10 | < 10 | < 10 | 11.7 | < 10 | 23.5 | < 10 | < 10 | < 10 | inhibition of growth at 10 µM (CCRF-CEM): 16.9%; inhibition of growth at 10 µM (BT-549): < 10%; inhibition of growth at 10 µM (HT-29): 10.3%; inhibition of growth at 10 µM (TK-10): 13.9%; inhibition of growth at 10 µM (SNB-19): 11.6%; inhibition of growth at 10 µM (T47D): 27.1%; inhibition of growth at 10 µM (SK-MEL-5): 12.5%; inhibition of growth at 10 µM (UACC-62): 10.7%; inhibition of growth at 10 µM (COLO 205): < 10%
